Key:
Type in all cases: functional, cell-based
L1210 = experiment: Cytotoxicity against mouse L1210 cells after 2 days by MTT assay
Summary of the method: (§1)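 Cells were seeded at 5 × 10³ per well and exposed to eight compound concentrations (50, 25, 12.5, 6.25, 3.13, 1.56, 0.78, 0.39), with positive and blank controls. Incubation was 2 days at 37 °C and 5% CO₂. MTT (5 mg/mL stock) was then added for 4 h. After the supernatant was removed, formazan was dissolved in DMSO for 20 min at room temperature. OD was read at 570 nm, and viability was expressed as % of compound-free medium controls.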

K562 = experiment: Cytotoxicity against human K562 cells after 2 days by MTT assay; summary of the method: as §1
A549 = experiment: Cytotoxicity against human A549 cells after 2 days by MTT assay; summary of the method: as §1

Structure (SMILES) | IC50 (L1210; Mus musculus, L1210, 48 h) | IC50 (K562; Homo sapiens, K562, 48 h) | IC50 (A549; Homo sapiens, A549, 48 h) | IC50 (L1210; l1210) | IC50 (K562; k562) | IC50 (A549; a549)
COc1cc2c3cc1Oc1c(OC)c(OC)cc4c1[C@@H](Cc1ccc(O[C@@H]5O[C@H](COC(C)=O)[C@@H](OC(C)=O)[C@H](OC(C)=O)[C@H]5OC(C)=O)c(c1)Oc1ccc(cc1)C[C@@H]3N(C)CC2)N(C)CC4 | 570 nM | 1960 nM | 29500 nM |  |  | 
COc1cc2c3cc1Oc1c(OC)c(OC)cc4c1[C@@H](Cc1ccc(O[C@@H]5O[C@H](COC(C)=O)[C@@H](O[C@@H]6O[C@H](COC(C)=O)[C@@H](OC(C)=O)[C@H](OC(C)=O)[C@H]6OC(C)=O)[C@H](OC(C)=O)[C@H]5OC(C)=O)c(c1)Oc1ccc(cc1)C[C@@H]3N(C)CC2)N(C)CC4 [listing 1 of 2 here] |  |  | 27800 nM | 300 nM | 2230 nM | 
COc1cc2c3cc1Oc1c(OC)c(OC)cc4c1[C@@H](Cc1ccc(O[C@@H]5OC[C@@H](OC(C)=O)[C@H](OC(C)=O)[C@H]5OC(C)=O)c(c1)Oc1ccc(cc1)C[C@@H]3N(C)CC2)N(C)CC4 | 1270 nM | 1550 nM | ≥ 50000 nM |  |  | 
COc1cc2c3cc1Oc1c(OC)c(OC)cc4c1[C@@H](Cc1ccc(O[C@@H]5O[C@H](COC(C)=O)[C@@H](O[C@@H]6O[C@H](COC(C)=O)[C@H](OC(C)=O)[C@H](OC(C)=O)[C@H]6OC(C)=O)[C@H](OC(C)=O)[C@H]5OC(C)=O)c(c1)Oc1ccc(cc1)C[C@@H]3N(C)CC2)N(C)CC4 | 2030 nM | 3560 nM | ≥ 50000 nM |  |  | 
COc1cc2c3cc1Oc1c(OC)c(OC)cc4c1[C@@H](Cc1ccc(O[C@@H]5O[C@H](COC(C)=O)[C@H](OC(C)=O)[C@H](OC(C)=O)[C@H]5OC(C)=O)c(c1)Oc1ccc(cc1)C[C@@H]3N(C)CC2)N(C)CC4 | 2170 nM | 2030 nM | 43000 nM |  |  | 
COc1cc2c3cc1Oc1c(OC)c(OC)cc4c1[C@@H](Cc1ccc(O[C@@H]5O[C@H](CO)[C@@H](O[C@@H]6O[C@H](CO)[C@@H](O)[C@H](O)[C@H]6O)[C@H](O)[C@H]5O)c(c1)Oc1ccc(cc1)C[C@@H]3N(C)CC2)N(C)CC4 | 10600 nM | ≥ 50000 nM | ≥ 50000 nM |  |  | 
COc1cc2c3cc1Oc1c(OC)c(OC)cc4c1[C@@H](Cc1ccc(O)c(c1)Oc1ccc(cc1)C[C@@H]3N(C)CC2)N(C)CC4 | 2730 nM | 4000 nM | 39700 nM |  |  | 
COc1cc2c3cc1Oc1c(OC)c(OC)cc4c1[C@@H](Cc1ccc(O[C@@H]5O[C@H](COC(C)=O)[C@@H](O[C@@H]6O[C@H](COC(C)=O)[C@@H](OC(C)=O)[C@H](OC(C)=O)[C@H]6OC(C)=O)[C@H](OC(C)=O)[C@H]5OC(C)=O)c(c1)Oc1ccc(cc1)C[C@@H]3N(C)CC2)N(C)CC4 [listing 2 of 2 here] |  |  |  | 1850 nM | ≥ 50000 nM | ≥ 50000 nM
COc1cc2c3cc1Oc1c(OC)c(OC)cc4c1[C@@H](Cc1ccc(O[C@H]5O[C@@H](COC(C)=O)[C@H](OC(C)=O)[C@@H](OC(C)=O)[C@@H]5OC(C)=O)c(c1)Oc1ccc(cc1)C[C@@H]3N(C)CC2)N(C)CC4 | 2740 nM | ≥ 50000 nM | ≥ 50000 nM |  |  | 
